Here are results for ten compounds from article PMC10206482 (RSC Advances, 2023).

A word on the IC50: it is the midpoint of a concentration-inhibition curve.

In brackets after ≈: the same amount, converted by molar mass.

In one series the test system is human hepatoma (Huh-7). Kind of series: MTT antiproliferative assay, Huh-7. The conditions noted are these: Huh-7, read-out: Human hepatoma (Huh-7) IC50. The class given is cell-based. In outline: (§1)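 Colorimetric MTT viability readout, run in parallel on human Huh-7 hepatoma, A549 lung adenocarcinoma and MCF-7 breast cancer cells, and on MDCK canine kidney cells as the non-cancerous model. Test compound at four concentrations (0.1, 1, 10, 100 μM), with Taxol as the positive reference. % viability was plotted against concentration, and IC50 was derived as 50% growth inhibition relative to untreated control.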
Background: Formazan colour is commonly taken as a measure of viable cells.

The test system of series [1] is lung cell cancer adenocarcinoma (A549). Kind of series: MTT antiproliferative assay, A549. Type of series: cell-based. The conditions noted are these: Homo sapiens, A549, read-out: Lung cell cancer adenocarcinoma (A549) IC50. In outline: as §1
Series [2] has as its system Michigan Cancer Foundation-7 breast cancer (MCF-7). Kind of series: MTT antiproliferative assay, MCF-7. The class given is cell-based. The conditions noted are these: Homo sapiens, MCF7, read-out: Michigan cancer foundation-7 breast cancer (MCF-7) IC50. The essentials: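 Human MCF-7 breast cancer cells were exposed to the test compound at 0.1, 1, 10 and 100 μM, with Taxol as positive reference. Viability was read by MTT and plotted as % cell viability against concentration (μM). IC50 is the concentration giving 50% growth inhibition relative to untreated control cells, taken from the dose–response curve.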

In another series the test system is tubulin. The series is described as follows: Tubulin polymerization assay. The class given is biochemical. The conditions noted are these: for Inhibition (%) of tubulin polymerisation: in vitro tubulin inhibition assay; for IC50: read-out: IC50 tubulin polymerisation; for IC50 / IC50 tubulin polymerisation: as printed in Table 2 and results text. In outline:
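Turbidimetric tubulin polymerization, using tubulin at 4 mg ml⁻¹. Test compound came from a 2 mM DMSO stock, diluted with water to final 0.1, 1, 10 and 100 μM. Polymerization was started by moving the reaction from 4 °C to a pre-warmed 37 °C plate. Absorbance at 340 nm was followed kinetically at 37 °C (0.5 cm pathlength). CA-4 served as reference.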

The next series deals with (A549) cells. The series is described as follows: Morphological assessment of A549 cells. Type of series: cell-based, human. As to conditions: 100 μM, 48 h, compared to untreated control. In outline: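 Living cells were examined by inverted light microscopy for morphology changes, after exposure to test compound. Comparators were an untreated control and a Taxol-treated positive control.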

The subject of a further series is mammary tumors. Kind of series: In vivo DMBA-induced breast cancer model: tumor size and histopathology. Also noted: species or system Wistar rats. As to conditions: after treatment, 2 mg per kg per week.
Series [3] in a line: Body weight of tumor-bearing rats during treatment. As to conditions: 2 mg per kg per week, day 0 to day 42. The class given is in vivo, Wistar rats.

On to `COc1cc(/C=C2\CN(C(C)=O)CC3=C2OC(N)=C(C#N)C3c2ccc(O)c(OC)c2)ccc1O` (stereo not shown) [3a, (E)-6-Acetyl-2-amino-3-cyano-8-(4-hydroxy-3-methoxybenzylidene)-4-(4-hydroxy-3-methoxyphenyl)-5,6,7,8-tetrahydro-4H-pyrano[3,2-c]pyridine], for which the IC50 is 3.88 µM with human hepatoma (Huh-7), 31.6 µM in series [1], 8.87 µM in series [2] and 15.6 µM in the series on tubulin. Also, in the series with tubulin, the “Inhibition (%) of tubulin polymerisation” value amounted to 79%.
As for `CCOc1cc(/C=C2\CN(C(C)=O)CC3=C2OC(N)=C(C#N)C3c2ccc(O)c(OCC)c2)ccc1O` (stereo not shown) [3b, (E)-6-Acetyl-2-amino-3-cyano-4-(3-ethoxy-4-hydroxy-phenyl)-8-(3-ethoxy-4-hydroxy-benzylidene)-5,6,7,8-tetrahydro-4H-pyrano[3,2-c]pyridine], the IC50 in the series with human hepatoma (Huh-7) amounted to 6.54 µM; in series [1], 15.5 µM; in series [2], 6.13 µM; with tubulin, 4.03 µM. This compound yielded an IC50 tubulin polymerisation in the series with tubulin of 4.03 µg/mL (≈ 8 µM). Further, the “Inhibition (%) of tubulin polymerisation” value in the series with tubulin was found to be 81%. In the series with (A549) cells, the “Morphological assessment of cells” value is “apparent cell toxicity”. Further, the “Histopathology of mammary gland (H&E): inflammatory cells infiltrates” value with mammary tumors is listed as “intensity of inflammatory cells infiltrates decreased”. In addition, in series [3], the “Effect on rats' body weights” value is listed as “did not have a significant effect”.
Consider `CC(=O)N1CC2=C(OC(N)=C(C#N)C2c2ccc(Cl)cc2)/C(=C/c2ccc(Cl)cc2)C1` (stereo not shown) [3c, (E)-6-Acetyl-2-amino-3-cyano-8-(4-chlorobenzylidene)-4-(4-chlorophenyl)-5,6,7,8-tetrahydro-4H-pyrano[3,2-c]pyridine], for which the half-maximal inhibitory concentration (IC50) with human hepatoma (Huh-7) was 17.7 µM; in series [1], 61.2 µM; in series [2] it was 6.38 µM.
For the compound `CC(=O)N1CC2=C(OC(N)=C(C#N)C2/C=C/c2ccccc2)/C(=C/C=C/c2ccccc2)C1` (stereo not shown) [3d, (E)-6-Acetyl-2-amino-3-cyano-8-((E)-3-phenylallylidene)-4-((E)-styryl)-5,6,7,8-tetrahydro-4H-pyrano[3,2-c]pyridine], in the series with human hepatoma (Huh-7), the IC50 worked out at 20.7 µM.
As to `COc1cc(/C=C2\CN(C(C)=O)CC3=C2NC(=S)NC3c2ccc(O)c(OC)c2)ccc1O` (stereo not shown) [4a, (E)-6-Acetyl-8-(4-hydroxy-3-methoxybenzylidene)-4-(4-hydroxy-3-methoxyphenyl)-1,3,4,5,7,8-hexahydro-2H-pyrido[4,3-d]pyrimidin-2-thione], the half-maximal inhibitory concentration (IC50) with human hepatoma (Huh-7) turned out to be 2.48 µM; in series [1], 46.9 µM; in series [2], 8.01 µM.
The corresponding values for `CCOc1cc(/C=C2\CN(C(C)=O)CC3=C2NC(=S)NC3c2ccc(O)c(OCC)c2)ccc1O` (stereo not shown) [4b, (E)-6-Acetyl-8-(3-ethoxy-4-hydroxybenzylidene)-4-(3-ethoxy-4-hydroxyphenyl)-1,3,4,5,7,8-hexahydro-2H-pyrido[4,3-d]pyrimidin-2-thione] are 7.27 µM, 42.3 µM and 16 µM.
As to `COc1cc(/C=C2\CN(C(C)=O)CC3C2=NN(c2ccccc2)C3c2ccc(O)c(OC)c2)ccc1O` (stereo not shown) [5a, (E)-5-Acetyl-7-(4-hydroxy-3-methoxybenzylidene)-3-(4-hydroxy-3-methoxyphenyl)-2-phenyl-2,3,3a,4,6,7-hexahydro-5H-pyrazolo[4,3-c]pyridine], the 50% inhibitory concentration (IC50) with human hepatoma (Huh-7) stood at 5.47 µM; in series [1] it was 20.3 µM; in series [2], 5.27 µM; in the series with tubulin, 6.06 µM. Also, in the series with tubulin, the “Inhibition (%) of tubulin polymerisation” value worked out at 76%.
The corresponding values for `CCOc1cc(/C=C2\CN(C(C)=O)CC3C2=NN(c2ccccc2)C3c2ccc(O)c(OCC)c2)ccc1O` (stereo not shown) [5b, (E)-5-Acetyl-7-(3-ethoxy-4-hydroxybenzylidene)-3-(3-ethoxy-4-hydroxyphenyl)-2-phenyl-2,3,3a,4,6,7-hexahydro-5H-pyrazolo[4,3-c]pyridine] are 2.23 µM, 15.2 µM, 9.04 µM, 12.6 µM and 70%.
Take `COc1ccc(/C=C\c2cc(OC)c(OC)c(OC)c2)cc1O` [CA-4, Combretastatin A-4, reference compound]: in the series on tubulin, the IC50 tubulin polymerisation is […], the “Inhibition (%) of tubulin polymerisation” value worked out at […] and the half-inhibitory concentration (IC50) was […].
On to `CC(=O)O[C@H]1C(=O)[C@@]2(C)[C@H]([C@H](OC(=O)c3ccccc3)[C@]3(O)C[C@H](OC(=O)[C@H](O)[C@@H](NC(=O)c4ccccc4)c4ccccc4)C(C)=C1C3(C)C)[C@]1(OC(C)=O)CO[C@@H]1C[C@@H]2O` [Taxol, reference compound], for which the figures for the IC50 (in the series with human hepatoma (Huh-7); in series [1]; in series [2]) were 6.68 µM, 38.1 µM and 12.3 µM, respectively. In the series on (A549) cells, the “Morphological assessment of cells” value is given as “apparent cell toxicity”. Moreover, in the series on mammary tumors, the “Histopathology of mammary gland (H&E): inflammatory cells infiltrates” value is on record as “intensity of inflammatory cells infiltrates decreased”. Further, the “Effect on rats' body weights” value in series [3] is “did not have a significant effect”.
